# Screening data deposited in PubChem by Broad Institute.
# GSIS activator: primary screen for activators of insulin secretion dependent on glucose, INS-1E cells, GLuc reporter luminescence. activation, % at 16.6 µM. INS-1E GLuc reporter insulin secretion, 2-3 h. hit rate 0.61% among 370,000;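 active = lowest replicate activation of at least 40%, so every replicate reaches that level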
# F508del corr: correctors of CFTR F508del function in bronchial epithelial cells; activity (quench increase), % at 7.58 µM; CFBE cells, YFP halide quenching; stimulated with forskolin plus potentiator P3; % fluorescence drop versus neutral controls; AID 720511; hit rate 0.36% among 350,000;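 active = mean added fluorescence quench of at least 8% versus neutral control, with both replicates also reaching 8%; inconclusive = only one of the mean or replicate conditions met; inactive = mean below 8% and not both replicates reaching 8%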;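 also: cells transiently co-express mutant CFTR-F508del with the halide-sensitive YFP; corrector assay measuring rescue of mutant channel to the surface after 24 h compound exposure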
# Ecoli rRNA inh: inhibitors of bacterial rRNA selective over humanized ribosomes. E. coli WT GFP vs humanized-ribosome RFP mutants, fluorescence, 24 h; hits give low values; DMSO median 0, no signal -100. GFP signal change (wild-type ribosome), % (test concentration not listed). hit rate 1.6% among 350,000. AID 720706;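 active = significant combined selectivity score with lowered wild-type GFP, culture density cut under 30%, mutant RFP and density less affected; inactive = any of these conditions unmet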
# miR122 inh: miR-122 inhibition in Huh7 cells | Huh7 miR-122 Renilla luciferase sensor, 48 h; neutral wells = 0, positive control = 100 | activation (reporter increase), % at 12.5 µM | hit rate 0.3% among 340,000 | AID 602342;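 active = mean replicate activation score at least 90 and every replicate individually at or above 90; inconclusive = only one of the two criteria met; inactive = neither criterion met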;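 also: higher luciferase means less miR-122 activity so hits act as miR-122 inhibitors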
# Env fusion inh: HIV envelope-mediated fusion inhibition | HeLa-JRFL Env/CEM21 cell fusion, luciferase | inhibition, % at 12.3 µM | hit rate 1.1% among 360,000 | AID 651610;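 active = mean replicate inhibition score of at least 50 and every replicate individually at or above 50; inconclusive = only one of the two criteria met; inactive = mean below 50 and not all replicates reaching 50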
# Cneo AK release: Cryptococcus neoformans lysis via adenylate kinase release | C. neoformans lysis, adenylate kinase release luminescence, 4 h; normalised: neutral wells 0, clomiphene wells 100 | hit rate 0.2% among 360,000 | lysis activity, % at 15 µM;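 active = mean lysis activity across replicates of at least 80%, whatever share of replicates individually reach that level; inactive = mean lysis activity below 80%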
#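 Material – Cryptococcus neoformans yeast cells · Quantity – 5 × 10^6 yeast cells/mL · Buffer or medium – YPD medium · Compound – single dose · Timing – 4 h static compound exposure, 37 °C, read 1 h post-reagent · Signal – adenylate kinase release luminescence · Read-out basis – lysis from increased AK signal · Benchmarks – Clomiphene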
# A number is an active result; n = inactive; u = inconclusive; x = no result shown; [ ] = remark or other dose. Sampled rows, rich in hits. Any-hit rate of the full collection: about 3.1%.
SMILES,GSIS activator,F508del corr,Ecoli rRNA inh,miR122 inh,Env fusion inh,Cneo AK release
CC(=O)N(C)C[C@H]1[C@H](c2ccc(-c3cccnc3)cc2)[C@@H](CO)N1C(=O)C1CC1,n,n,n,125[16.7 µM],x,n
CCOC(=O)c1c(NC(=O)CN2CCN(C(=O)C3CCCO3)CC2)sc(C)c1C (stereo not given),n,n,n,n,n,n
Cc1cccc(-n2c(SCC(=O)NCc3ccco3)nc3ccccc3c2=O)c1,x,x,x,n,62,n
COc1ccc(CNC(=O)CCCn2c(=O)c3cccn3c3cccnc32)cc1,n,n,n,n,n,n
CN(C)CCNC(=O)c1cccc(-c2cnc3c(NC=O)cc(-c4cc(F)c(F)c(F)c4)cn23)c1,n,n,n,n,n,n
CC12CC3CC(C)(C1)CC(C(=O)NCc1ccncc1)(C3)C2,n,n,n,n,101,n
C[C@@H]1CN([C@@H](C)CO)C(=O)c2cc(NS(=O)(=O)c3ccc(Cl)cc3)ccc2O[C@@H](C)CCCCO[C@@H]1CN(C)S(=O)(=O)c1ccc(Cl)cc1,n,n,n,n,n,n
CC(C)(C)c1ccc(C(=O)Nc2ccccc2Cl)cc1,n,n,n,x,n,x
CN(C)C(=O)c1cccc(-c2cnc3c(NC=O)cc(-c4cccc(C(F)(F)F)c4)cn23)c1,n,n,n,x,56,n
CCc1ccc(NC(=O)N(CCCN2CCOCC2)C(C)c2cc3cccc(OC)c3o2)cc1 (stereo not given),n,x,-22,x,x,n
Cc1ccc(-c2nnc(N3CCN(C(=O)COc4cccc(C)c4)CC3)c3ccccc23)cc1,x,n,-33,x,n,x
C[C@@H]1CCCCO[C@H](CN(C)Cc2ccncc2)[C@H](C)CN([C@@H](C)CO)C(=O)c2cc(NC(=O)c3ccncc3)ccc2O1,n,n,n,n,n,n
O=C(CSc1nnc(C2CC2)n1C1CC1)c1cccs1,n,n,n,x,x,n
CS(=O)(=O)c1nc(S(=O)(=O)c2ccc(Cl)cc2)c(N2CCCCCC2)s1,47,n,n,x,n,n
N#Cc1ccc(-c2ccc3c(c2)[C@@H]2[C@@H](CCN2C(=O)c2ccccc2F)[C@@H](CO)N3)cc1,n,n,n,n,x,n
Cc1ccccc1S(=O)(=O)N1C[C@@H]2C(C(=O)C[C@@H]3C(=O)N(C)C(=O)[C@@H]32)[C@@H]1c1ccc(Cl)cc1 (stereo not given in full),n,n,n,x,61,x
COC(=O)C[C@H]1CC[C@H]2[C@@H](COc3ccc(NC(=O)c4cncs4)cc3C(=O)N2C)O1,n,n,n,n,n,n
CCc1ccc(-c2cc(C(=O)NCc3ccccn3)c3ccccc3n2)cc1,n,x,x,148.4,n,x
CC1CC(NS(=O)(=O)c2cc3c4c(c2)CCN4C(=O)CC3)CC(C)(C)C1 (stereo not given),n,n,n,x,61,n
O/N=C(/c1ccccc1)c1cc2cc(Br)cc(Br)c2o1,n,n,-22.9,n,n,n
CCOC(=O)c1cnc(-c2ccccc2)nc1Oc1ccc(OC)cc1,n,n,n,n,n,x
Cc1onc(-c2ccccc2)c1C(=O)Nc1ccc(NC(=O)c2c(-c3ccccc3)noc2C)cc1,n,n,n,x,n,x
Cc1ccc2[nH]c(C(=O)N3CCCC(Nc4ccc(F)cc4)C3)cc2c1 (stereo not given),n,n,-34,n,n,n
CCCC#Cc1cnc2c(c1)C(=O)N([C@@H](C)CO)C[C@H](C)[C@@H](CN(C)C(=O)C1CCC1)O2,n,n,n,n,n,n
N#C/C(=C\c1ccc(O)c(O)c1)C(=O)N1CCc2ccccc21,x,n,x,n,n,n
SMILES,GSIS activator,F508del corr,Ecoli rRNA inh,miR122 inh,Env fusion inh,Cneo AK release
NC(=O)c1ccsc1NC(=O)CSc1ncnc2sccc12,57,n,n,x,n,n
O=C(CC(c1ccccc1)(c1ccccc1)c1ccccc1)N[C@@H](Cc1ccccc1)C(=O)O,n,n,n,n,n,n
Cc1cc(C(=O)Nc2cccc3c2O[C@@H](CN(C)C(=O)Nc2ccccc2)[C@@H](C)CN([C@H](C)CO)C3=O)n(C)n1,n,n,n,n,x,n
COc1ccccc1CN1CC2(C1)[C@@H](c1ccccc1)[C@@H](CO)N2Cc1ccccc1,n,x,n,x,x,x
FC(F)Oc1ccc(-n2cc(-c3ccc(Cl)cc3)[n+]3c2CCCCC3)cc1,n,n,-47,x,n,x
CC(C)NC(=O)NC(=O)COC(=O)c1ccc(OC(F)(F)F)cc1,n,x,x,n,n,x
Cc1cccc(S(=O)(=O)NC(=O)C2(C)CCN2C(=O)c2ccccc2CCc2ccccc2)c1 (stereo not given),x,n,-49.9,n,n,n
COCC(=O)N1[C@H](CO)[C@H](c2ccccc2)[C@@H]1CNC(=O)c1ccccn1,n,n,n,108[16.7 µM],x,n
COc1cc(Nc2c3c(nc4ccccc24)CCCC3)cc(OC)c1OC,n,n,n,n,n,x
COc1ccc2c3c(n(C)c2c1)[C@@H](CO)N(C(=O)C1CCCC1)CC31CCN(Cc2cccc(F)c2)CC1,n,n,n,x,x,x
CCN(CC)CC(=O)Nc1cccc(S(=O)(=O)N2CCCC2)c1,n,n,n,n,n,n
Cc1cc2ncn(S(=O)(=O)N3CCCCC3)c2cc1C,x,x,x,n,83,n
CCOC(=O)C1(Cc2cccc(OC)c2)CCN(Cc2ccccc2)CC1,n,n,n,n,n,n
Cc1cccc2nc(COc3ccc4ccccc4c3Br)cn12,n,n,-27,x,n,x
CN(CC(=O)Nc1ccccc1Cl)C(=O)c1cccc(S(=O)(=O)N2CCN(c3ccc(F)cc3)CC2)c1,n,n,-25.4,n,n,n
CCCCCCCCN1C(=O)[C@H](CC(=O)N2CCCCC2)C[C@@]2(C(=O)OCC)CCCC=C12,x,n,x,x,89,x
C[C@@H]1CCCCO[C@H](CN(C)Cc2ccccc2)[C@@H](C)CN([C@@H](C)CO)C(=O)c2cc(NC(=O)CCC(F)(F)F)ccc2O1,n,n,n,n,n,n
NC(=O)NC(=O)COC(=O)CCCSc1nc2ccccc2s1,n,n,n,n,n,n
Cc1cccc(OCC(=O)N2CCN(c3nnc(-c4ccccc4)c4ccccc34)CC2)c1,n,n,-43,x,n,x
CCCOc1ccccc1/C=C(\C#N)C(=O)Nc1cccc(C)n1,n,n,-24,x,n,n
C[C@@H]1CCCCO[C@H](CN(C)Cc2ccc3c(c2)OCO3)[C@H](C)CN([C@H](C)CO)C(=O)c2cc(NS(=O)(=O)c3cccs3)ccc2O1,n,n,n,n,n,n
COc1cc(-c2cnc3c(NC=O)cc(-c4cccc(C(F)(F)F)c4)cn23)cc(OC)c1OC,n,8.7,n,n,n,n
Cc1nc(Cl)c2c(n1)NC(=O)CO2,n,n,n,n,n,n
O=C(O)c1cccc(NC(CNS(=O)(=O)c2ccc(Cl)cc2)c2ccccc2)c1 (stereo not given),n,n,n,x,n,x
COc1cccc(Nc2c([N+](=O)[O-])cncc2[N+](=O)[O-])c1,n,n,n,n,n,n
CC(=O)Nc1ccc2c(c1)C(=Nc1ccc(C)cc1)c1ccccc1-2,n,n,-22,n,n,n
O=C(CNC(=O)c1cccc(-n2cccc2)c1)Nc1ccccc1Br,x,n,n,n,70,n
CCCNC(=O)N1[C@H](C#N)[C@H](c2ccc(-c3cccc(OC)c3)cc2)[C@@H]1CO,x,n,x,x,58[16.7 µM],n
C(=N\Nc1ccc2nncn2n1)/c1ccccn1,x,n,-34,n,n,n
COc1ccc(C2=NN3C(C2)c2ccccc2OC3c2cccs2)cc1 (stereo not given),n,n,n,x,n,x
